{"data": "Results pooled from the literature", "effect on": "metabolic stability", "note": "Protocols differ between the studies behind these lines."}
{"Structure (SMILES)": "Cc1nc2c(=O)n(C)c(=O)nc-2n(C)n1", "host": "mouse", "sample": "liver microsomes", "half-life [min]": "> 186"}
{"Structure (SMILES)": "Nc1ncnc2c1c(Oc1cc(C(F)(F)F)ccn1)nn2C1CCC(F)(F)CC1", "host": "mouse", "sample": "liver microsomes", "tested at": "1 µM", "half-life [min]": "~25"}
{"Structure (SMILES)": "C=C1NC(=O)[C@H](C)N(O)C(=O)[C@H]([C@@H](O)C(N)=O)N(C)C(=O)[C@H](C)OC(=O)[C@@H]2C[C@H](C)CN2C1=O", "host": "mouse", "sample": "liver microsomes", "half-life [min]": "> 120"}
{"Structure (SMILES)": "C[C@]12CC[C@H]3[C@@H](CCC4=CC(=O)CC[C@@]43C)[C@@H]1CC[C@@H]2O", "host": "mouse", "sample": "liver microsomes", "tested at": "1 µM", "half-life [min]": 2.1}
{"Structure (SMILES)": "Nc1ncnc2c1c(Oc1cc(Cl)ccn1)nn2C1CCC(F)(F)CC1", "host": "mouse", "sample": "liver microsomes", "tested at": "1 µM", "half-life [min]": "~25"}
{"Structure (SMILES)": "O=C(c1ccc(-n2sc3ncccc3c2=O)cc1)N1CCOCC1", "host": "mouse", "sample": "liver microsomes", "half-life [min]": "> 120"}
{"Structure (SMILES)": "C[C@H](Cn1cnc2c(N)ncnc21)OCP(=O)(O)OCCCOCCCCCCCCCCCCCCCC(F)(F)F.N", "host": "CD-1 mouse", "sample": "liver microsomes", "tested at": "3 µM", "pH": "pH 7.4", "half-life [min]": "> 120"}
{"Structure (SMILES)": "O=C(c1cc(-n2sc3ncccc3c2=O)ccc1Cl)N1CCOCC1", "host": "mouse", "sample": "liver microsomes", "half-life [min]": "> 120"}
{"Structure (SMILES)": "CCCCCCCCCCCCCCCCOCCCOP(=O)(O)CO[C@H](C)Cn1cnc2c(N)ncnc21.N", "host": "CD-1 mouse", "sample": "liver microsomes", "tested at": "3 µM", "pH": "pH 7.4", "half-life [min]": "> 120"}
{"Structure (SMILES)": "Cc1cnc(Nc2ccc(C(=O)NC3CCN(C(=O)COCCOCCOCC(=O)N4CCC(NC(=O)c5ccc(Nc6ncc(C)c(Nc7ccc(Cl)c(NS(=O)(=O)C(C)(C)C)c7)n6)cc5F)CC4)CC3)c(F)c2)nc1Nc1ccc(Cl)c(NS(=O)(=O)C(C)(C)C)c1", "host": "mouse", "sample": "liver microsomes", "half-life [min]": 33}
{"Structure (SMILES)": "Cc1cc(C)nc(Nc2ncc(C(=O)NCCc3c(C)[nH]c4ccccc34)cn2)c1", "host": "CD-1 mouse", "sample": "hepatocytes", "tested at": "1 µM", "half-life [min]": 39}
{"Structure (SMILES)": "CN1CCCCC1Cn1cc(C(=O)c2cc([N+](=O)[O-])ccc2I)c2ccccc21 (racemic)", "host": "mouse", "sample": "liver microsomes", "half-life [min]": 10.6}
{"Structure (SMILES)": "N=c1c2c(-c3ccccc3)c(-c3ccccc3)n(Cc3ccccc3)c2ncn1[C@H]1CC[C@H](O)CC1", "host": "mouse", "sample": "liver S9", "tested at": "1 µM", "half-life [min]": "> 120"}
